The source of these data is ChEMBL document CHEMBL5661979, “Pharmacological inhibition of BMK1 suppresses tumor growth through promyelocytic leukemia protein” (Cancer Cell, 2010).

Each structure is given as a SMILES string.

Holding throughout (format): subcellular
For assay [1], the target named is Serine/threonine-protein kinase 24 (Homo sapiens, UniProt Q9Y6E0). Description: Inhibition of MST3 in human HeLa cells lysate at 50 uM pre incubated for 15 mins followed by ATP acyl phosphate probe addition and measured after 10 mins by LC-MS/MS analysis relative to control. The following applies: time 25.0 min.
Another assay deals with Activated CDC42 kinase 1 (Homo sapiens, UniProt Q07912). Description: Inhibition of ACK1 in human HeLa cells lysate at 10 uM pre incubated for 15 mins followed by ADP acyl phosphate probe addition and measured after 10 mins by LC-MS/MS analysis relative to control. The following applies: time 25.0 min. Summed up: (§1)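 HeLa cell lysates (5 mg/mL total protein) were preincubated with inhibitor at 0, 0.8, 2, 10 or 50 μM for 15 min. ATP or ADP acylphosphate probe was then added (5 μM final) for 10 min, and reactions were stopped with urea. Up to four fragment ions per kinase probe-peptide were quantified by targeted MS. % inhibition was taken relative to untreated lysate. Run in duplicate.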

Assay [2] has as its target Epidermal growth factor receptor (Homo sapiens, UniProt P00533). Description: Inhibition of EGFR in human HeLa cells lysate at 10 uM pre incubated for 15 mins followed by ATP acyl phosphate probe addition and measured after 10 mins by LC-MS/MS analysis relative to control. The following applies: time 25.0 min.
For assay [3], the target named is Serine/threonine-protein kinase 38 (Homo sapiens, UniProt Q15208). Kind of assay: Inhibition of NDR1 in human HeLa cells lysate at 2 uM pre incubated for 15 mins followed by ATP acyl phosphate probe addition and measured after 10 mins by LC-MS/MS analysis relative to control. The following applies: time 25.0 min.
In assay [4] the target is Tyrosine-protein kinase ABL (Homo sapiens, UniProt P00519+P42684). Description: Inhibition of ABL1/2 in human HeLa cells lysate at 50 uM pre incubated for 15 mins followed by ATP acyl phosphate probe addition and measured after 10 mins by LC-MS/MS analysis relative to control. The following applies: time 25.0 min. Summed up:
as §1

Assay [5] deals with Tyrosine-protein kinase receptor UFO (Homo sapiens) (UniProt P30530). Kind of assay: Inhibition of AXL in human HeLa cells lysate at 2 uM pre incubated for 15 mins followed by ADP acyl phosphate probe addition and measured after 10 mins by LC-MS/MS analysis relative to control. The following applies: time 25.0 min. Put shortly: (§2)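 KiNativ-type profiling in HeLa lysate (5 mg/mL total protein). Lysate preincubated 15 min with inhibitor at 50, 10, 2, 0.8 or 0 μM, then ATP or ADP acylphosphate probe added (5 μM final) for 10 min. Reaction stopped with urea and analysed by targeted MS, using up to four fragment ions per kinase peptide-probe conjugate. % inhibition calculated against untreated lysate. Duplicate reactions.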

The target of assay [6] is Interleukin-1 receptor-associated kinase 1 (Homo sapiens, UniProt P51617). Kind of assay: Inhibition of IRAK1 in human HeLa cells lysate at 50 uM pre incubated for 15 mins followed by ATP acyl phosphate probe addition and measured after 10 mins by LC-MS/MS analysis relative to control. The following applies: time 25.0 min.
The target of assay [7] is Serine/threonine-protein kinase Nek7 (Homo sapiens, UniProt Q8TDX7). Kind of assay: Inhibition of NEK7 in human HeLa cells lysate at 10 uM pre incubated for 15 mins followed by ADP acyl phosphate probe addition and measured after 10 mins by LC-MS/MS analysis relative to control. The following applies: time 25.0 min.
For assay [8], the target named is Cyclin-dependent kinase 2 (Homo sapiens, UniProt P24941). Kind of assay: Inhibition of CDK2 in human HeLa cells lysate at 10 uM pre incubated for 15 mins followed by ATP acyl phosphate probe addition and measured after 10 mins by LC-MS/MS analysis relative to control. The following applies: time 25.0 min. Put shortly:
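KiNativ profiling in HeLa lysate (5 mg/mL total protein). Lysate incubated 15 min with inhibitor at 50, 10, 2, 0.8 or 0 μM. ATP or ADP acylphosphate probe then added (5 μM final) and reacted 10 min. Reaction stopped with urea and analysed by targeted MS, using up to four fragment ions per kinase peptide-probe conjugate. % inhibition taken against untreated lysate. Run in duplicate.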

In assay [9] the target is Serine/threonine-protein kinase 4 (Homo sapiens, UniProt Q13043). Description: Inhibition of MST1 in human HeLa cells lysate pre incubated for 15 mins followed by ADP acyl phosphate probe addition and measured after 10 mins by LC-MS/MS analysis.
Assay [10] addresses Phosphatidylinositol 3-kinase catalytic subunit type 3 (Homo sapiens, UniProt Q8NEB9). Kind of assay: Inhibition of PIK3C3 in human HeLa cells lysate at 50 uM pre incubated for 15 mins followed by ATP acyl phosphate probe addition and measured after 10 mins by LC-MS/MS analysis relative to control. The following applies: time 25.0 min.
In assay [11] the target is T1, Dual specificity mitogen-activated protein kinase kinase 5 (Homo sapiens) (UniProt Q13163).
T1 sequence (whole entry): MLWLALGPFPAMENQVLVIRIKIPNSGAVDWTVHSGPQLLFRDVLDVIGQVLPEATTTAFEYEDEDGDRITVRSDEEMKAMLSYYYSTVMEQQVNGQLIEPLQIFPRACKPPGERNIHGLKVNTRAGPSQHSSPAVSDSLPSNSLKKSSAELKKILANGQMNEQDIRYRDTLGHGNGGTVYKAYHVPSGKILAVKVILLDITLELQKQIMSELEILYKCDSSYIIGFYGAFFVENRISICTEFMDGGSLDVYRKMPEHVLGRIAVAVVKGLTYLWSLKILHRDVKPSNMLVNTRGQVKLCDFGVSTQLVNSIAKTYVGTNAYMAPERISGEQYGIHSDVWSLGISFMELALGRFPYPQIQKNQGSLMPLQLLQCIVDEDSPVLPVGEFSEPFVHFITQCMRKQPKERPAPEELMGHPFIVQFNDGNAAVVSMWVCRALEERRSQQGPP
Kind of assay: Inhibition of MAP2K5 in human HeLa cells lysate at 2 uM pre incubated for 15 mins followed by ADP acyl phosphate probe addition and measured after 10 mins by LC-MS/MS analysis relative to control. The following applies: time 25.0 min.

Assay [12] has as its target Serine/threonine-protein kinase PLK1 (Homo sapiens, UniProt P53350). Kind of assay: Inhibition of PLK1 in human HeLa cells lysate pre incubated for 15 mins followed by ADP acyl phosphate probe addition and measured after 10 mins by LC-MS/MS analysis.
For assay [13], the target named is Dual specificity mitogen-activated protein kinase kinase 3 (Homo sapiens, UniProt P46734). Kind of assay: Inhibition of MAP2K3 in human HeLa cells lysate pre incubated for 15 mins followed by ADP acyl phosphate probe addition and measured after 10 mins by LC-MS/MS analysis.
The target in assay [14] is Serine/threonine-protein kinase ATR (Homo sapiens, UniProt Q13535). Kind of assay: Inhibition of ATR in human HeLa cells lysate at 2 uM pre incubated for 15 mins followed by ATP acyl phosphate probe addition and measured after 10 mins by LC-MS/MS analysis relative to control. The following applies: time 25.0 min. Summed up: as §2
Assay [15] concerns the target MAP/microtubule affinity-regulating kinase 3 (Homo sapiens, UniProt P27448). Kind of assay: Inhibition of MARK3 in human HeLa cells lysate at 10 uM pre incubated for 15 mins followed by ADP acyl phosphate probe addition and measured after 10 mins by LC-MS/MS analysis relative to control. The following applies: time 25.0 min.
In assay [16] the target is Tyrosine-protein kinase JAK1 (Homo sapiens, UniProt P23458). Kind of assay: Inhibition of JAK1 domain 2 in human HeLa cells lysate pre incubated for 15 mins followed by ADP acyl phosphate probe addition and measured after 10 mins by LC-MS/MS analysis.

Chain of Interleukin-1 receptor-associated kinase 1 (P51617 whole entry, looked up): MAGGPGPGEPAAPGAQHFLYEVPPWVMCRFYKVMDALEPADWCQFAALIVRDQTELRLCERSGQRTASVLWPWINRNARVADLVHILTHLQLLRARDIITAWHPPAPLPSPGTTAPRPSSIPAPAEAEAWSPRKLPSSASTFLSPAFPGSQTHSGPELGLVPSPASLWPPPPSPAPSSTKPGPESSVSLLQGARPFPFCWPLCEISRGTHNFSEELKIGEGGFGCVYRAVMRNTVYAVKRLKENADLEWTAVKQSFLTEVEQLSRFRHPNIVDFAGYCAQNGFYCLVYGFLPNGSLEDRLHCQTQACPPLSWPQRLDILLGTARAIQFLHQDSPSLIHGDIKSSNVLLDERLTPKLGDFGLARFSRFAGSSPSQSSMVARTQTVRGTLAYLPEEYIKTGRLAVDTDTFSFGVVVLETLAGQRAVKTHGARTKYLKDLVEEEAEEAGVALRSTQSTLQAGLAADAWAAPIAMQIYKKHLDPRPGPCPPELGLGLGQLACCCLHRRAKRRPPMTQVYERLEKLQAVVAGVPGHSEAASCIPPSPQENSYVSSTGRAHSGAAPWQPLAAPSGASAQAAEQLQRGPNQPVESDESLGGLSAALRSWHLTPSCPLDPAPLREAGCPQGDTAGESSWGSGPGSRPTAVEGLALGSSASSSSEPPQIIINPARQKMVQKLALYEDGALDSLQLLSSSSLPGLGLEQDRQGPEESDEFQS
Chain of Serine/threonine-protein kinase Nek7 (Q8TDX7 whole entry, looked up): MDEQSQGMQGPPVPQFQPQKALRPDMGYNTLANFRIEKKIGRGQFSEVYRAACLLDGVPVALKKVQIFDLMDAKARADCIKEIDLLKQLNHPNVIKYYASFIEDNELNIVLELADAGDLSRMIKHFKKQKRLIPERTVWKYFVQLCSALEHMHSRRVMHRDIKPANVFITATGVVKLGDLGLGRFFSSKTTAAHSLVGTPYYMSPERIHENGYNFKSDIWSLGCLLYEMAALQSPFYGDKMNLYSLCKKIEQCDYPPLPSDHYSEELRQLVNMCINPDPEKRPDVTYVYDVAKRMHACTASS
Chain of Serine/threonine-protein kinase ATR (Q13535 whole entry, looked up): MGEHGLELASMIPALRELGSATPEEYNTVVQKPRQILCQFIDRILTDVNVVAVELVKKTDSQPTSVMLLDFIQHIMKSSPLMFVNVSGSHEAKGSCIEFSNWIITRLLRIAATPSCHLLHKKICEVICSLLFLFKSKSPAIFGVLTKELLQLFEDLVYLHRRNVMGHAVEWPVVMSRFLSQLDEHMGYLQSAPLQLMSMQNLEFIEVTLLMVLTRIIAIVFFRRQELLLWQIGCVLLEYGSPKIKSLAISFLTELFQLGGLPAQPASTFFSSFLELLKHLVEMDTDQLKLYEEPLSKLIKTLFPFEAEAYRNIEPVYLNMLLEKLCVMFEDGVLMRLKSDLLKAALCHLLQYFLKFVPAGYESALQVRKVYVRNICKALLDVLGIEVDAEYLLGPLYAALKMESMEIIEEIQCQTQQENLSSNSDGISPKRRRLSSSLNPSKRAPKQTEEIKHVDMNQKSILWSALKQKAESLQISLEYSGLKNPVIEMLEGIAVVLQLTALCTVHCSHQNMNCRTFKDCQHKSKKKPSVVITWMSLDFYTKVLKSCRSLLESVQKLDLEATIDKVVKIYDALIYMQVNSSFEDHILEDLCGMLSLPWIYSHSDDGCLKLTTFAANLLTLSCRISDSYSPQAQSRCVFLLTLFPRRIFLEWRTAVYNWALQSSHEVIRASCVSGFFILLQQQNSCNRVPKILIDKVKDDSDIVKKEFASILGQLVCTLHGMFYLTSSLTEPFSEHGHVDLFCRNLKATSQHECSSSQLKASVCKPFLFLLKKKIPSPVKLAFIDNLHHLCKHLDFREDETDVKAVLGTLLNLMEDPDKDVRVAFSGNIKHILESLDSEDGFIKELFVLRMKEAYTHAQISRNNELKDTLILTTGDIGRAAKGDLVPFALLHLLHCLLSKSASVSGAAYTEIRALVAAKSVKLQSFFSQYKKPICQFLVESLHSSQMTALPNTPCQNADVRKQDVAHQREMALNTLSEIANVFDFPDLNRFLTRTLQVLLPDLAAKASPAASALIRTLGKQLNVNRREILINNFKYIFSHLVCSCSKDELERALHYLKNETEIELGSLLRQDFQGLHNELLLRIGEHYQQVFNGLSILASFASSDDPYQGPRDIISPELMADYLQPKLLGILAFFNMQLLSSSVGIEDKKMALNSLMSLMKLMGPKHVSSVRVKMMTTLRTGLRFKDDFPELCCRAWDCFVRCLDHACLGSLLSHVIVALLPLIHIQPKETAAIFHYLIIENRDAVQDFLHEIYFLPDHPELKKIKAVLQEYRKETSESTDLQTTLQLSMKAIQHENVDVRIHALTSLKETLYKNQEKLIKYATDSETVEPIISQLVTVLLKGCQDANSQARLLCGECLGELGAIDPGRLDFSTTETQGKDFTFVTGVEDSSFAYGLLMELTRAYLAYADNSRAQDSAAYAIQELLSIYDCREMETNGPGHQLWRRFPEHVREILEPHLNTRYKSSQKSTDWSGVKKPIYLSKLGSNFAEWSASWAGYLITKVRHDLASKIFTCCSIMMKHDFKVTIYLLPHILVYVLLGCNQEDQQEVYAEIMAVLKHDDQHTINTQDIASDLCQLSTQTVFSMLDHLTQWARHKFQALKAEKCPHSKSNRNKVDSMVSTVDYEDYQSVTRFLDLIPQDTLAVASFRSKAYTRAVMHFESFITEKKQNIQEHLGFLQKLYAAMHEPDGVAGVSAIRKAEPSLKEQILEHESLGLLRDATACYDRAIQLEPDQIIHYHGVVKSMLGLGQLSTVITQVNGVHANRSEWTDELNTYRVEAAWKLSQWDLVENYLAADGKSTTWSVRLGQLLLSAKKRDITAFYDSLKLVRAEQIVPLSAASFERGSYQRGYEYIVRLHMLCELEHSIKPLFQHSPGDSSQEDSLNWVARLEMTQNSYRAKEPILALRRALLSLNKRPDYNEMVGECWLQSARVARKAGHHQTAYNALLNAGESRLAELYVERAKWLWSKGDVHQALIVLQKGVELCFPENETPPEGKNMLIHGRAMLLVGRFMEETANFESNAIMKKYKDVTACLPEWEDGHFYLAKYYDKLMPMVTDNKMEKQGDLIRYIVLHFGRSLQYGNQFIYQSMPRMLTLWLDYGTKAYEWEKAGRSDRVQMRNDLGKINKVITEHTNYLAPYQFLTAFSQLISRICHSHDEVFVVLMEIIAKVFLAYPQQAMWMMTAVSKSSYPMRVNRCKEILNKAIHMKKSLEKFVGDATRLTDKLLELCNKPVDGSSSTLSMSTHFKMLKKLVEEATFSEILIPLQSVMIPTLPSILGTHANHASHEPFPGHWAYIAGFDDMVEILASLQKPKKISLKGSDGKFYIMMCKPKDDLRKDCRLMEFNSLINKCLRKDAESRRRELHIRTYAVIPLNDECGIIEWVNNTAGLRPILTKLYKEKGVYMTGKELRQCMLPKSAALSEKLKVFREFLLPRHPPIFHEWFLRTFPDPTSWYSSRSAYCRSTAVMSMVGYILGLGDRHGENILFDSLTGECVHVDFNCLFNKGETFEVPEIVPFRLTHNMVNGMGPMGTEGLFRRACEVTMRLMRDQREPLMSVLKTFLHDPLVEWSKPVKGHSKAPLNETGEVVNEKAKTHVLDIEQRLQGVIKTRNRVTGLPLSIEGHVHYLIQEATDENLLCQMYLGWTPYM
Chain of Serine/threonine-protein kinase 24 (Q9Y6E0 whole entry, looked up, the tested form may be a part): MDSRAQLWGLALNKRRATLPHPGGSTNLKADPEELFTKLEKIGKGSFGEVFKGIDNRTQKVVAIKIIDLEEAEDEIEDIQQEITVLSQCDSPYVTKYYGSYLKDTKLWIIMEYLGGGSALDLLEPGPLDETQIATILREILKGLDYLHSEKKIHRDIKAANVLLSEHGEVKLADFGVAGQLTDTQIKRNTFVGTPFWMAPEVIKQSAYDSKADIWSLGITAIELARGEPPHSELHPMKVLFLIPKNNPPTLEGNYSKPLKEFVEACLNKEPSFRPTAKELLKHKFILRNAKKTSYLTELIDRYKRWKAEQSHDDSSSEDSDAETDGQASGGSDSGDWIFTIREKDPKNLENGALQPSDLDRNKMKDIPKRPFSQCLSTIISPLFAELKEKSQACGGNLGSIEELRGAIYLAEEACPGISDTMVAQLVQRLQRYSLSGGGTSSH
Chain of Phosphatidylinositol 3-kinase catalytic subunit type 3 (Q8NEB9 whole entry): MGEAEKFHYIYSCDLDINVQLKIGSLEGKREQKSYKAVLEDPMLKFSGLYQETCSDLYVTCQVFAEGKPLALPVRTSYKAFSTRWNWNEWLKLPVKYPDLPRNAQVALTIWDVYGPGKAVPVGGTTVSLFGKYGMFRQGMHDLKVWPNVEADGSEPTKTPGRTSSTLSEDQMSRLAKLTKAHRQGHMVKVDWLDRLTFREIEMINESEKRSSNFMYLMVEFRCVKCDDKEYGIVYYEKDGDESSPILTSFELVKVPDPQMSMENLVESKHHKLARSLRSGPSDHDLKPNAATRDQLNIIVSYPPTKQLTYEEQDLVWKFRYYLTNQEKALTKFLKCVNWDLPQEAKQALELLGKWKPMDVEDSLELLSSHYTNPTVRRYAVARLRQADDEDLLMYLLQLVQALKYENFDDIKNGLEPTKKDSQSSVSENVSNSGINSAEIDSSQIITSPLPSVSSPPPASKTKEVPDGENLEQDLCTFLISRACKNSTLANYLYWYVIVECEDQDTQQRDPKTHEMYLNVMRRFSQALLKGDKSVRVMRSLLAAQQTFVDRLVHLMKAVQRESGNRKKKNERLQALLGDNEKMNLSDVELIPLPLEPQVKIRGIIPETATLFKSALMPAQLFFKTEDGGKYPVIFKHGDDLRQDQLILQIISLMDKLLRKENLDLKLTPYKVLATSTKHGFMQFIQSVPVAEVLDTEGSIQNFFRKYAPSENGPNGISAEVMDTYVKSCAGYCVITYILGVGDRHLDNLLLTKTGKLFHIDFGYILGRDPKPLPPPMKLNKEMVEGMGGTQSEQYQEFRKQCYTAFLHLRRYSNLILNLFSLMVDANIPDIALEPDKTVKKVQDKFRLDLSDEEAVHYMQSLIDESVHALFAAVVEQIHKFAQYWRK

Take `CCOc1cc(N2CCC(O)CC2)ccc1Nc1ncc2c(n1)N(C)c1ccccc1C(=O)N2C`: the inhibition in assay [1] was -4.6%; at Activated CDC42 kinase 1 it was 37%; in [2], -5%; in [3], -4.3%; in assay [4], 4.9%; in assay [5], 13.1%. In addition, the inhibition was -8.3% in [6]; -7.9% in assay [7]; 6% in assay [8]; 19.3% in [10]; 19.1% in assay [11]; 25.9% in [14]. In addition, the inhibition in assay [15] was found to be 4.8%. The IC50 in assay [9], in [12], in assay [13] and in assay [16] was more than 50 µM each time.
